Results on four molecules are retold here after ChEMBL document CHEMBL1131125, “Effect of polyamine analogues on hypusine content in JURKAT T-cells” (J Med Chem, 1998).

The subject of experiment [1] is Jurkat. Kind of experiment: % of putrescine (PUT) in JURKAT cells after 144 hr at 5 uM concentration. The class given is functional, cell-based. The conditions noted are these: Homo sapiens. The essentials: (§1)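 Log-phase JURKAT cells were treated with analogue for 144 h, at 2 μM for tetraamines or 5 μM for triamines. After two ice-cold RPMI-1640 washes, pellets were extracted with 1.2 N HClO4. Results are percent of untreated control, mean ± SD of 2–5 determinations run in triplicate.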

The test system of experiment [2] is Jurkat. Description: % of spermidine (SPD) in JURKAT cells after 144 hr at 5 uM concentration. Format: functional, cell-based. The conditions noted are these: Homo sapiens. Put shortly: as §1
Experiment [3] deals with L1210. Kind of experiment: Effect of compound on polyamine biosynthetic enzymes in L1210 cells using AdoMetDC assay. The class given is functional, Mus musculus.
Experiment [4] has as its system L1210. Kind of experiment: % of spermine (SPM) in L1210 cells after 48 hr at 100 uM concentration. The class given is functional, cell-based. The conditions noted are these: Mus musculus.
Experiment [5] deals with L1210. Description: Activity of compound measured against L1210 cells. The class given is functional, cell-based, Mus musculus.
Experiment [6] relates to L1210. Kind of experiment: % of putrescine (PUT) in L1210 cells after 48 hr at 100 uM concentration. Format: functional, cell-based. The conditions noted are these: Mus musculus.
Experiment [7] deals with L1210. Kind of experiment: % of spermidine (SPD) in L1210 cells after 48 hr at 100 uM concentration. Format: functional, cell-based. The conditions noted are these: Mus musculus.
The test system of experiment [8] is Jurkat. Description: % of hypusine (Hpu) in JURKAT cells after 144 hr at 5 uM concentration. The conditions noted are these: Homo sapiens. Format: functional, cell-based. Put shortly: (§2)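 JURKAT cells in log-phase growth were exposed to analogue for 144 h, at 2 μM for the tetraamines or 5 μM for the triamines. Cells were washed twice with ice-cold RPMI-1640 and extracted with 1.2 N HClO4. Values are percent of untreated control, mean ± SD of 2–5 determinations, each in triplicate.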

Experiment [9] relates to Jurkat. Description: % of spermine (SPM) in JURKAT cells after 144 hr at 5 uM concentration. Format: functional, cell-based. The conditions noted are these: Homo sapiens. The essentials: as §1
Experiment [10] has as its system Jurkat. Description: Inhibitory activity against growth of JURKAT cells after 144h. The conditions noted are these: Homo sapiens. Format: functional, cell-based. The essentials: (§3)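 JURKAT cells were grown in RPMI-1640 with 10% fetal calf serum, 2 mM L-glutamine and 1 mM aminoguanidine. Cells were counted electronically. IC50 is the concentration giving 50% of untreated growth, mean of at least two experiments.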

In experiment [11] the test system is Jurkat. Description: competitive inhibition of [3H]SPD transport in JURKAT cells. Format: functional, cell-based, Homo sapiens. Put shortly: (§4)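 [3H]spermidine uptake rate into JURKAT cells was measured at six spermidine concentrations, without analogue and with analogue at 50, 25 and 10 μM. Lineweaver–Burk plots were used to assign the competitive mode and derive Ki. Values are means of two or three experiments.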

Experiment [12] relates to L1210. Kind of experiment: Effect of compound on polyamine biosynthetic enzymes in L1210 cells using ODC assay. Format: functional, Mus musculus.
Experiment [13] deals with Jurkat. Kind of experiment: effect of compound on polyamine biosynthetic enzymes in JURKAT cells using ODC assay. The class given is functional, Homo sapiens.
Experiment [14] deals with Jurkat. Kind of experiment: effect of compound on polyamine biosynthetic enzymes in JURKAT cells using AdoMetDC assay. Format: functional, Homo sapiens.
In experiment [15] the test system is L1210. Description: effect of compound on polyamine biosynthetic enzymes in L1210 cells using AdoMetDC assay. The class given is functional, Mus musculus.
The subject of experiment [16] is Jurkat. Description: inhibitory activity against growth of JURKAT cells after 144h. The class given is functional, cell-based. The conditions noted are these: Homo sapiens. The essentials: as §3
Experiment [17] relates to L1210. Kind of experiment: effect of compound on polyamine biosynthetic enzymes in L1210 cells using ODC assay. The class given is functional, Mus musculus.
For experiment [18], the system named is Jurkat. Description: competitive inhibition of [3H]SPD transport by JURKAT cells. The class given is functional, cell-based, Homo sapiens. Put shortly: as §4
Experiment [19] concerns Jurkat. Description: % of putrescine (PUT) in JURKAT cells after 144 h at 2 uM concentration. The class given is functional, cell-based. The conditions noted are these: Homo sapiens. Put shortly: as §1
The test system of experiment [20] is Jurkat. Kind of experiment: % of spermidine (SPD) in JURKAT cells after 144 hr at 2 uM concentration. The class given is functional, cell-based. The conditions noted are these: Homo sapiens. Put shortly:
as §1

Experiment [21] deals with Jurkat. Description: % of hypusine (Hpu) in JURKAT cells after 144 hr at 2 uM concentration. Format: functional, cell-based. The conditions noted are these: Homo sapiens. The essentials:
as §2

Experiment [22] relates to L1210 (mouse). Kind of experiment: % of hypusine (Hpu) in control cells after 72 hr at 2 uM concentration.
Experiment [23] deals with L1210. Kind of experiment: % of spermine (SPM) in L1210 cells after 48 hr at 10 uM concentration. The class given is functional, cell-based. The conditions noted are these: Mus musculus.
In experiment [24] the test system is Jurkat. Description: % of spermine (SPM) in JURKAT cells after 144 hr at 2 uM concentration. The conditions noted are these: Homo sapiens. Format: functional, cell-based. The essentials: as §1
For experiment [25], the system named is L1210 (mouse). Description: % of spermidine (SPD) in control cells after 72 hr at 2 uM concentration.
Experiment [26] relates to L1210. Description: % of putrescine (PUT) in L1210 cells after 48 hr at 10 uM concentration. Format: functional, cell-based. The conditions noted are these: Mus musculus.
In experiment [27] the test system is L1210 (mouse). Kind of experiment: % of putrescine (PUT) in control cells after 72 hr at 2 uM concentration.
Experiment [28] deals with L1210. Kind of experiment: % of spermidine (SPD) in L1210 cells after 48 hr at 10 uM concentration. Format: functional, cell-based. The conditions noted are these: Mus musculus.
The test system of experiment [29] is L1210 (mouse). Description: % of spermine (SPM) in control cells after 72 hr at 2 uM concentration.
Experiment [30] deals with Jurkat. Description: Competitive inhibition of [3H]SPD (spermidine) transport in JURKAT cells. The class given is functional, cell-based, Homo sapiens. Put shortly: as §4

As usually defined, the Ki is the equilibrium dissociation constant of an inhibitor or competing ligand from its target. A high value points to lower affinity. The term IC50 denotes the concentration needed to halve the response being measured. With `NCCCCCNCCCCN`, the Level in the experiment on Jurkat [1] stood at 0%; in the experiment on Jurkat [2], 0%; with L1210 [4], 53%; with L1210 [6] it was 0%; in the experiment with L1210 [7], 0%; in the experiment with Jurkat [8], 80.2%. The Level in the experiment with Jurkat [9] was determined as 25.2%. In addition, the Control in the experiment with L1210 [3] was found to be 57%; in the experiment on L1210 [12], 19%. Moreover, the Ki in the experiment on L1210 [5] was 1400 nM; in the experiment with Jurkat [11], 2800 nM. In the experiment with Jurkat [10], this molecule showed an IC50 of 70000 nM. Besides, the “ODC activity (% of control)” value in the experiment on Jurkat [13] is 34.7%. Also, in the experiment with Jurkat [14], the “AdoMetDC activity (% of control)” value was found to be 79.3%.

Take `NCCCCCNCCCCCN`: the Level with Jurkat [1] amounted to 0%; in the experiment on Jurkat [2], 1.1%; with L1210 [4], 33%; in the experiment with L1210 [6], 0%; in the experiment with L1210 [7], 0%; in the experiment with Jurkat [8], 86.4%. For the same molecule, the Level in the experiment on Jurkat [9] is 38.8%. The Control in the experiment on L1210 [15] was found to be 88%; with L1210 [17], 16%. Besides, the values for the Ki in the experiment with L1210 [5] and with Jurkat [18] were 14000 nM and 13800 nM, respectively. In addition, the IC50 in the experiment on Jurkat [16] was determined as 1200 nM. The “ODC activity (% of control)” value with Jurkat [13] is 53.3%. In the experiment on Jurkat [14], the “AdoMetDC activity (% of control)” value is 84.9%.

As for `CCNCCCNCCCNCCCNCC` [BIS(ETHYL)NORSPERMINE], the Control in the experiment with L1210 [15] was 42%; in the experiment on L1210 [17], 10%. Further, the Level came to 0% with Jurkat [19]; 9.2% with Jurkat [20]; 58.9% in the experiment with Jurkat [21]; 56.8% with L1210 (mouse) [22]; 31% in the experiment on L1210 [23]; 5.5% in the experiment on Jurkat [24]. Besides, the Level was 3.8% in the experiment on L1210 (mouse) [25]; 30% in the experiment with L1210 [26]; 0% with L1210 (mouse) [27]; 14% in the experiment with L1210 [28]; 13.4% in the experiment on L1210 (mouse) [29]. This molecule also came in with an IC50 in the experiment on Jurkat [16] of 650 nM. The “ODC activity (% of control)” value with Jurkat [13] is reported as 16.9%. The “AdoMetDC activity (% of control)” value with Jurkat [14] is reported as 51.4%. The Ki with Jurkat [18] worked out at 14400 nM.

As for `CCNCCCCNCCCCNCCCCNCC` [DIETHYLHOMOSPERMINE], the Control is listed as 41% in the experiment on L1210 [15] and 7% in the experiment with L1210 [12]. Also, the Level in the experiment with Jurkat [19] came out at 0%; with Jurkat [20], 0%; in the experiment on Jurkat [21] it was 73.2%; in the experiment on L1210 [23] it was 61%; in the experiment on Jurkat [24], 13.4%; in the experiment with L1210 [26], 0%. In the experiment with L1210 [28], this molecule yielded a Level of 0%. Further, the Ki in the experiment with L1210 [5] stood at 2000 nM; with Jurkat [30] it was 8800 nM. Further, 200 nM corresponded to half-maximal inhibition in the experiment on Jurkat [10] (IC50). The “ODC activity (% of control)” value with Jurkat [13] was found to be 29.8%. Also, the “AdoMetDC activity (% of control)” value in the experiment with Jurkat [14] is reported as 61.6%.
